Assay results from ChEMBL document CHEMBL3627629 (Bioorg Med Chem Lett, 2015).

Columns and labels:
Assay type in all cases: cell-based
[1] = biological target: T1, Muscarinic acetylcholine receptor M1 (Homo sapiens, UniProt P11229); assay: Displacement of [3H]NMS from human muscarinic M1 receptor expressed in CHO cells after 2 hrs by liquid scintillation spectrometry analysis
T1 sequence (P11229 whole entry): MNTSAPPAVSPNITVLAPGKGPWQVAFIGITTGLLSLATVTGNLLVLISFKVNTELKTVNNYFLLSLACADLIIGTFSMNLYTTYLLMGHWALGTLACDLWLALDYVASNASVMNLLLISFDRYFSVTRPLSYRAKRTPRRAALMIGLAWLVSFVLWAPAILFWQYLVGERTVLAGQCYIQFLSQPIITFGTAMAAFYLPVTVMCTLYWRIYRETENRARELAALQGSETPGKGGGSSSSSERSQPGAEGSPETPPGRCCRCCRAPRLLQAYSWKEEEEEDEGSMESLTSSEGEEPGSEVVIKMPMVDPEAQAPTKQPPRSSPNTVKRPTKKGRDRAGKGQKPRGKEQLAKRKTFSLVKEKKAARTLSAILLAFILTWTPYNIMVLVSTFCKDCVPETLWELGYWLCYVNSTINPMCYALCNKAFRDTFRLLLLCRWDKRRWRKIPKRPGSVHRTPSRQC
How it was run: (§1)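 Membranes from CHO cells stably expressing recombinant human receptor: 10 µg protein/well for M1 and M5, 3 µg for M3. Incubated with 0.3 nM [3H]NMS and 1 nM–100 µM analog in 50 mM Tris-HCl pH 7.4, 2 h at 25 °C. Nonspecific binding defined with 1 µM atropine. GF/B filtration, washed three times. Ki from IC50 by Cheng-Prusoff. Three independent experiments in duplicate, mean ± SEM.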

[2] = biological target: Muscarinic acetylcholine receptor M3 (Homo sapiens, UniProt P20309); assay: Displacement of [3H]NMS from human muscarinic M3 receptor expressed in CHO cells after 2 hrs by liquid scintillation spectrometry analysis; how it was run: as §1
Chain of Muscarinic acetylcholine receptor M3 (P20309 whole entry): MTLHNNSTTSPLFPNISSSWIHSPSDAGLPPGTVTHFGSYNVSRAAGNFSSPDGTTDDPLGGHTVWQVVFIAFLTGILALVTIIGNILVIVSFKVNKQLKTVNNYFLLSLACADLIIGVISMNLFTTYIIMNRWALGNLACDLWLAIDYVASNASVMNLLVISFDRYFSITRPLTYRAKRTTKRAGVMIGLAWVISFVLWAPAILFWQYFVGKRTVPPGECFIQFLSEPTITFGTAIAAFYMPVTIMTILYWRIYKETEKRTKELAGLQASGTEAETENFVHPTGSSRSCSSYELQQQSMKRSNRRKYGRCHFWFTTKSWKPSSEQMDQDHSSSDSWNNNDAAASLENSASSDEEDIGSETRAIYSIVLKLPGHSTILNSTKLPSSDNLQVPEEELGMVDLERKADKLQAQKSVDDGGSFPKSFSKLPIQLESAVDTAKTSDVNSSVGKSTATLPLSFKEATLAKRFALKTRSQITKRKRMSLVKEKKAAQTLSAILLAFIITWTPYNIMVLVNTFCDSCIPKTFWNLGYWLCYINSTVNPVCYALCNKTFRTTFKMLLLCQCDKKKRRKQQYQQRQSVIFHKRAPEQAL

[3] = biological target: T2, Muscarinic acetylcholine receptor M5 (Homo sapiens, UniProt P08912); assay: Displacement of [3H]NMS from human muscarinic M5 receptor expressed in CHO cells after 2 hrs by liquid scintillation spectrometry analysis; how it was run: as §1
T2 sequence (P08912 whole entry): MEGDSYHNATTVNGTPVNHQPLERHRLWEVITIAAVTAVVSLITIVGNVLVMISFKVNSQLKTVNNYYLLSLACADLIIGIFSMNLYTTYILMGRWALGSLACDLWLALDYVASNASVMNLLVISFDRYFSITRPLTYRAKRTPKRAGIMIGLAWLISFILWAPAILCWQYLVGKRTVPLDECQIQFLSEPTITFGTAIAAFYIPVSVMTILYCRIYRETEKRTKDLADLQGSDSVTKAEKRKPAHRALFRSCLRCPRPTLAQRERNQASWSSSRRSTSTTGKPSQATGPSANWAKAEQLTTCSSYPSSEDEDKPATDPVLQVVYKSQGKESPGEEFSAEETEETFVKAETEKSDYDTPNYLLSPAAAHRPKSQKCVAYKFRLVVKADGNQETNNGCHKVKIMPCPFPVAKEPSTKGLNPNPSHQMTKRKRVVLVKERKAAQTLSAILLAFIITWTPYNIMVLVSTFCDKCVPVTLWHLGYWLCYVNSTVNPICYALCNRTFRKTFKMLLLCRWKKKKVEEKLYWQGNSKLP

SMILES	Ki [1] [µM]	Ki [2] [µM]	Ki [3] [µM]
COc1ccc(CCC(=O)NCC2(c3ccccc3)CCN(C)CC2)cc1	3.44	1.54	1.81
COc1ccc(CCOC(=O)C2(c3ccccc3)CCN(C)CC2)cc1OC	10.8	5.26	6.95
COc1ccc(CCOC(=O)C2(c3ccccc3)CCN(C)CC2)cc1	1.2	0.64	0.87
COc1ccc(CCNC(=O)C2(c3ccccc3)CCN(C)CC2)cc1OC	> 30	> 10	> 30
COc1ccc(CCNC(=O)C2(c3ccccc3)CCN(C)CC2)cc1	> 10	3.29	6.97
COc1ccc(CCC(=O)OCC2(c3ccccc3)CCN(C)CC2)cc1OC	3.63	4.6	2.14
COc1ccc(CCC(=O)OCC2(c3ccccc3)CCN(C)CC2)cc1	0.67	0.37	0.38
COc1ccc(CCC(=O)NCC2(c3ccccc3)CCN(C)CC2)cc1OC	> 10	> 30	> 10
COc1ccc(CCNC(=O)OCC2(c3ccccc3)CCN(C)CC2)cc1OC	5.09	4.03	5.41
COc1ccc(CCOC(=O)NCC2(c3ccccc3)CCN(C)CC2)cc1	2.91	2.3	2.05
COc1ccc(CCNC(=O)NCC2(c3ccccc3)CCN(C)CC2)cc1OC	> 10	> 10	> 10
COc1ccc(CCNC(=O)NCC2(c3ccccc3)CCN(C)CC2)cc1	5.4	3.55	4.3
